For orientation: EC50 means the concentration needed to bring the measured effect to its halfway point. A low value points to higher potency in that assay. In general, IC50 refers to the concentration that gives 50% inhibition. One may read the half-life as how long it takes for the measured level to halve. High values mean slow loss, low ones fast loss.

Series [1] can be described thus: Restoration of e-cadherin expression in human SW620 cells at 10 uM by in-cell-western assay relative to control. It is filed as functional, cell-based. The following applies: SW-620. The gist of the method: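 In-Cell-Western immunofluorescence read-out of e-cadherin in SW620 colon carcinoma cells after treatment at 10 μM; value is average fold change from two assessments.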

Series [2] in a line: Restoration of e-cadherin expression in human SW620 cells by in-cell-western assay. It is filed as functional, cell-based. Particulars: SW-620.
Series [3] in a line: Fraction unbound in human. Type of series: ADME, organism-based. The following applies: in vivo.
For another series, the target named is Cytochrome P450 3A4 (Homo sapiens, UniProt P08684). In words: Inhibition of CYP3A4 (unknown origin). It is filed as ADME.
Series [4] can be described thus: Intrinsic clearance in rat microsomes. It is filed as ADME, Microsome.
Series [5] in a line: Half life in Sprague-Dawley rat at 1 mg/kg, iv. Particulars: in vivo. Type of series: ADME, organism-based. The gist of the method: (§1)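 Single 1 mg/kg intravenous dose in male Sprague-Dawley rats; clearance and half-life from plasma pharmacokinetics.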
Series [6] can be described thus: Intrinsic clearance in mouse microsomes. It is filed as ADME, Microsome.
The nature of series [7]: Fraction unbound in rat. It is filed as ADME, organism-based. The following applies: in vivo.
The next series has as its target Cytochrome P450 2C9 (Homo sapiens, UniProt P11712). The experiment in a line: Inhibition of CYP2C9 (unknown origin). Type of series: ADME.
Series [8] can be described thus: Fraction unbound in mouse. It is filed as ADME, organism-based. Particulars: in vivo.
The nature of series [9]: Intrinsic clearance in human microsomes. Type of series: ADME, Microsome.
For another series, the target named is Cytochrome P450 2D6 (Homo sapiens, UniProt P10635). The experiment in a line: Inhibition of CYP2D6 (unknown origin). It is filed as ADME.
A further series deals with T1, Cytochrome P450 1A2 (Homo sapiens, UniProt P05177).
T1 sequence (P05177 whole entry): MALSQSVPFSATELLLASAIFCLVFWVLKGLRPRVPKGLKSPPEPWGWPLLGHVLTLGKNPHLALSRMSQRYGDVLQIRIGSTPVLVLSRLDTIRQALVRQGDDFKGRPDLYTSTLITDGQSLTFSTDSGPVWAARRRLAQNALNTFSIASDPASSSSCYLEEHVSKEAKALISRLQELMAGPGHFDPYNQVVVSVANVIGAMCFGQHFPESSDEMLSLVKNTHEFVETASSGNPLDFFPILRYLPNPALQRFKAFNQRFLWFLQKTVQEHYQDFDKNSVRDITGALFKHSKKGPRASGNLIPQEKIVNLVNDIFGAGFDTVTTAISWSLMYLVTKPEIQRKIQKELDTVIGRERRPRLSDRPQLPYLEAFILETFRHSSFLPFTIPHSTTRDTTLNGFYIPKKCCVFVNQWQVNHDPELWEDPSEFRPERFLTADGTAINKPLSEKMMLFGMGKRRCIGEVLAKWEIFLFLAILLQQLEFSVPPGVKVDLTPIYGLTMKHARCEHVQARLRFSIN
The experiment in a line: Inhibition of CYP1A2 (unknown origin). It is filed as ADME. The gist of the method:
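CYP1A2 was assessed in a P450 isozyme panel with 3A4, 2C9 and 2D6. The compound was tested at 30 μM, and the value is reported as a threshold relative to that concentration.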

Another series has as its system Rattus norvegicus. In words: Clearance in Sprague-Dawley rat at 1 mg/kg, iv. Type of series: ADME, organism-based. The following applies: in vivo. The gist of the method:
as §1

Cytochrome P450 3A4, sequence (P08684 whole entry): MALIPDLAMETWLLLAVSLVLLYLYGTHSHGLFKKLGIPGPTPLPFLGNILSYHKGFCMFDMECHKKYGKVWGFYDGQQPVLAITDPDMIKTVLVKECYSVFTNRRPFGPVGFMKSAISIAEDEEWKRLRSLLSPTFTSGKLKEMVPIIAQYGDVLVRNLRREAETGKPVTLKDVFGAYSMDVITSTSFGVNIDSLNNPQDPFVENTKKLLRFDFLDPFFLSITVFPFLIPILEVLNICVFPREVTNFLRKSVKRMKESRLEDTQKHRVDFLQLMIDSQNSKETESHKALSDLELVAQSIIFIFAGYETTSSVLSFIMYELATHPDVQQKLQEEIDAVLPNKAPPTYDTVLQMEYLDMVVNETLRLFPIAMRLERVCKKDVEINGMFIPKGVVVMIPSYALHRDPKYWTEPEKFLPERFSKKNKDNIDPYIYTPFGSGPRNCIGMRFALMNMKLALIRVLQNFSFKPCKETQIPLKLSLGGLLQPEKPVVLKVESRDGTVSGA
Cytochrome P450 2C9, sequence (P11712 whole entry): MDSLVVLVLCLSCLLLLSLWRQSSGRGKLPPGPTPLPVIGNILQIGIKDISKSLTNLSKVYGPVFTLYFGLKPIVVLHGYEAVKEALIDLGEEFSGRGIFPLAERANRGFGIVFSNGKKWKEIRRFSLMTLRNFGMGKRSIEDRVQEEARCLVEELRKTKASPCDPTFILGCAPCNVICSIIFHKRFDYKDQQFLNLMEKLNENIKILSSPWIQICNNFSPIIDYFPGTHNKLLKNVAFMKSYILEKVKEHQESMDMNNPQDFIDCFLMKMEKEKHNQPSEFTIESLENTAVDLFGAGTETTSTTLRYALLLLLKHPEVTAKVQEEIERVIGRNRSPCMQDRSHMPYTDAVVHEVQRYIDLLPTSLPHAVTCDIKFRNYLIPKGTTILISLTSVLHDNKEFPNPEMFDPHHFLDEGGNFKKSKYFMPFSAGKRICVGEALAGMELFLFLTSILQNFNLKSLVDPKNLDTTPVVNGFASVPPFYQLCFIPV
Cytochrome P450 2D6, sequence (P10635 whole entry): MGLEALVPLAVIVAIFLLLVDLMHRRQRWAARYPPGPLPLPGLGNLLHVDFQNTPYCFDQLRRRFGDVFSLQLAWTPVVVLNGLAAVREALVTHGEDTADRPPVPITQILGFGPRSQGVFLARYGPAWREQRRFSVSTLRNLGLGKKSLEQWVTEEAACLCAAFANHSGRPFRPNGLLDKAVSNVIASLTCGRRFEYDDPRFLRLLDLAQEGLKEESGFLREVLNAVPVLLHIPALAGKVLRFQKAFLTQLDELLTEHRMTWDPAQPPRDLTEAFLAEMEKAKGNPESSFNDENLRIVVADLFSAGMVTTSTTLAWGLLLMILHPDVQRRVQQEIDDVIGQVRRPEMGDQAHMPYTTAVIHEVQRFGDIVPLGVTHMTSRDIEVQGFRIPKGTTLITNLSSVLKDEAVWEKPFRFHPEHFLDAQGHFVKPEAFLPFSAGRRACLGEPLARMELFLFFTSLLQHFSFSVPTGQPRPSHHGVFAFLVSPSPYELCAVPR

As for `O=C(NCCCNCc1ccccn1)c1cc(-c2ccccc2)on1`, in series [1], the fold change (FC) was found to be 2.52.
Same read-out and setting: the result for `Cc1cc(CNCCCNC(=O)c2cc(-c3ccccc3)on2)on1` reads 3.4.
With `O=C(NCCCNC(=O)c1nccs1)c1cc(-c2ccccc2)on1`, the EC50 in series [2] is 4.8 µM.
For `O=C(NCCCNC(=O)c1cc(Br)ccc1O)c1cc(-c2ccccc2)on1`, the fold change (FC) in series [1] was found to be 2.43.
Turning to `COc1cncc(CNCCCNC(=O)c2cc(-c3ccccc3)on2)c1`, in series [1], the fold change (FC) was determined as 3.58.
Same read-out and setting: the result for `O=C(NCCCNC(=O)c1n[nH]c2ccccc12)c1cc(-c2ccccc2)on1` reads 1.62; that for `O=C(NCCCN1CCOCC1)c1n[nH]c2ccccc12`, 0.63; that for `O=C(NCCCCNC(=O)c1cc(I)ccc1O)c1cc(-c2ccccc2)on1`, 2.43.
`O=C(NCCCCNC(=O)c1cccnc1O)c1cc(-c2ccccc2)on1`: the Fu in series [3] worked out at 0.01; in series [7] it was 0.11; in series [8], 0.19. Moreover, the IC50 against Cytochrome P450 3A4, against Cytochrome P450 2C9, at Cytochrome P450 2D6 and on Cytochrome P450 1A2 was > 30 µM in each case. Also, the clearance amounted to 33 mL/min/kg in series [4], 180 mL/min/kg in series [6], 0 mL/min/kg in [9] and 18 mL/min/kg with Rattus norvegicus. In [5], this molecule had a half-life of 7.6 h. For the same molecule, the fold change (FC) in series [1] came to 5.23.
On to `O=C(NCCCCNC(=O)c1ccc(Cl)o1)c1cc(-c2ccccc2)on1`, for which the response in [2] was half-maximal at 4.6 µM (EC50).
In series [2], `O=C(Cc1ccccc1O)NCCCNC(=O)c1cc(-c2ccccc2)on1` showed an EC50 of 3.7 µM. This EC50 and that of the molecule before are within 1.5-fold of each other.
Regarding `Cn1nc(C(=O)NCCCCc2ccncc2)cc1-c1ccccc1`, in series [1], the fold change (FC) amounted to 1.38.
Same read-out and setting: as for `CC(CNC(=O)c1cc(-c2cccs2)on1)c1ccncc1` (stereo unspecified), the figure is 0.32.
The same measure, in the same setting: the result for `O=C(NCCCNCc1cccnc1)c1cc(-c2ccccc2)on1` reads 3.06; that for `Cc1c(C(=O)NCCCCc2ccncc2)nn(C)c1-c1ccccc1`, 0.75.
On the same count and under the same terms, the result for `Cc1ncc(CNCCCNC(=O)c2cc(-c3ccccc3)on2)o1` reads 1.5.
`[N-]=[N+]=Nc1ccnc(NCCCNC(=O)c2cc(-c3ccccc3)on2)n1`: the EC50 in series [2] came out at 5.3 µM. This lies in the single-digit micromolar range.
As to `O=C(NCCCCNC(=O)c1c[nH]c2ccccc12)c1cc(-c2ccccc2)on1`, the fold change (FC) in series [1] was 2.39.
As for `N#Cc1ccnc(NCCCNC(=O)c2cc(-c3ccccc3)on2)c1`, in [2], the EC50 is 12 µM.
As for `O=C(NCCCNCc1ccc(O)cc1O)c1cc(-c2ccccc2)on1`, the fold change (FC) in series [1] amounted to 2.33.
Still for that read-out and setting: the result for `O=C(NCCCNCc1ccccc1O)c1cc(-c2ccccc2)on1` reads 3.59.
`O=C(Cc1c[nH]c2ccccc12)NCCCCNC(=O)c1cc(-c2ccccc2)on1`: the response in series [2] was half-maximal at 12.6 µM (EC50).
Same read-out and setting: as for `O=C(NCCCCNC(=O)c1cc(-c2ccccc2)on1)c1cccnc1`, the figure is 7.1 µM.
For `O=C(NCCCCNC(=O)c1cc(-c2ccccc2)on1)c1cscn1`, in series [1], the fold change (FC) amounted to 3.7.
Consider `O=C(NCCCNCc1c[nH]c2ncccc12)c1cc(-c2ccccc2)on1`, for which, in [1], the fold change (FC) is 1.67.
With `Cc1ccc(C(=O)NCCCCNC(=O)c2cc(-c3ccccc3)on2)c(O)n1`, it took 5.6 µM to reach a half-maximal effect in [2] (EC50).
`O=C(NCCCCNC(=O)c1cccs1)c1cc(-c2cccs2)on1`: the fold change (FC) in [1] was 3.04.
Still for that read-out and setting: as for `O=C(NCCCNC(=O)c1cc(-c2ccccc2)[nH]n1)c1ccncc1`, the figure is 1.29.
The same measure, in the same setting: the result for `O=C(NCCCNC(=O)c1cc(-c2ccccc2)on1)c1cccnc1` reads 3.05.
Still for that read-out and setting: as for `O=C(NCCCCNC(=O)c1cc(-c2ccccc2)on1)c1ccc(O)c(O)c1`, the figure is 2.69.
The molecule `CC(=O)n1cc(CNCCCNC(=O)c2cc(-c3ccccc3)on2)c2ccccc21` displayed an EC50 in series [2] of 15 µM.
In the case of `O=C(NCCCCNC(=O)c1cc(-c2cccs2)on1)c1cccnc1`, the midpoint of the response in series [2], the EC50, lay at 5 µM.
Take `O=C(NCCCNCc1c[nH]c2ccccc12)c1cc(-c2ccccc2)on1`: the fold change (FC) in series [1] is 1.44.
On the same count and under the same terms, the result for `O=C(NCCCCNC(=O)c1cc(-c2ccccc2)on1)c1cocn1` reads 3.35.
The same measure, in the same setting: as for `O=C(NCCCn1ccnc1)c1noc2ccccc12`, the figure is 1.21.
For the molecule `O=C(NCCCNC(=O)c1cc(-c2ccccc2)on1)c1ccncc1`, in series [2], the response was half-maximal at 8.8 µM (EC50).
Still for that read-out and setting: the result for `Nc1cncc(C(=O)NCCCCNC(=O)c2cc(-c3cccs3)on2)n1` reads 5.6 µM.
Regarding `O=C(NCCCNCc1ccc(O)c(O)c1)c1cc(-c2ccccc2)on1`, the fold change (FC) in [1] was determined as 1.54.
As for `O=C(NCCCCc1ccncc1)c1cc(-c2ccco2)on1`, a half-maximal response in [2] (EC50) required 4.7 µM.

(Values after ChEMBL document CHEMBL3616409, “Optimization of a small molecule probe that restores e-cadherin expression” (Bioorg Med Chem Lett, 2015).)
